Data taken from ChEMBL document CHEMBL1130347, “Lanthionine-somatostatin analogs: synthesis, characterization, biological activity, and enzymatic stability studies” (J Med Chem, 1997).
Bridge positions count the residues as written; N and C are the ends. Square brackets hold non-standard residues; d marks the D form. Peptide text beside a SMILES is read from it. * marks the point of attachment. Threoninol(2S,3R) = C[C@@H](O)[C@H](CO)N*

What was measured:
Rattus norvegicus = species on record: Rattus norvegicus; test: Tested for inhibition of growth hormone (GH)release from primary cultures of male rat anterior pituitary cells; format: functional, cell-based; details: Pituitary gland cell
[1] = target: Somatostatin receptor type 2 (Mus musculus, UniProt P30875); test: Tested for inhibition of radioligand binding to cloned somatostatin receptor mSSTR2b
Chain of Somatostatin receptor type 2 (P30875 whole entry): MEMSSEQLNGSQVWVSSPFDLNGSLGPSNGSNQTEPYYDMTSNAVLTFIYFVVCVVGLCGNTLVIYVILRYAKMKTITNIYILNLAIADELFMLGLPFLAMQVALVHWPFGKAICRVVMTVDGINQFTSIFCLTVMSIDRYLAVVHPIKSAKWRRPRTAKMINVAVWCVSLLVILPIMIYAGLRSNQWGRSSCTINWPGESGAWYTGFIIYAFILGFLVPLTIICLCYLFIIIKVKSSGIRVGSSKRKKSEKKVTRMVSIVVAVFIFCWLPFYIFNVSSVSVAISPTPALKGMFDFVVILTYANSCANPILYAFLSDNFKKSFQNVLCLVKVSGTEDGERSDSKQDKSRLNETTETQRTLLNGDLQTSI

[2] = target: Somatostatin receptor type 3 (Mus musculus, UniProt P30935); test: Tested for inhibition of radioligand binding to cloned somatostatin receptor mSSTR3
Chain of Somatostatin receptor type 3 (P30935 whole entry): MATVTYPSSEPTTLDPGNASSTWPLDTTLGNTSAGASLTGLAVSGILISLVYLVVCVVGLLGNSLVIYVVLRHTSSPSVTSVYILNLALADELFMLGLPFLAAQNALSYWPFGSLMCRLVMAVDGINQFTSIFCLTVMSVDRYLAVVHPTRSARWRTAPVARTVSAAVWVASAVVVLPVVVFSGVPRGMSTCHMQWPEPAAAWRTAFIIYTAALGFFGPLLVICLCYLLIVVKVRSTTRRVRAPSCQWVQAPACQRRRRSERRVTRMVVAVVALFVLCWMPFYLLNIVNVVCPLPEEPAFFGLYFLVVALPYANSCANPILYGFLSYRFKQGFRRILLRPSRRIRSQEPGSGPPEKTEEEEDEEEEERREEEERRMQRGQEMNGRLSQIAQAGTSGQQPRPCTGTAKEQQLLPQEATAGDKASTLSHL

[3] = target: Somatostatin receptor type 4 (Homo sapiens, UniProt P31391); test: Tested for inhibition of radioligand binding to cloned somatostatin receptor hSSTR4
Chain of Somatostatin receptor type 4 (P31391 whole entry): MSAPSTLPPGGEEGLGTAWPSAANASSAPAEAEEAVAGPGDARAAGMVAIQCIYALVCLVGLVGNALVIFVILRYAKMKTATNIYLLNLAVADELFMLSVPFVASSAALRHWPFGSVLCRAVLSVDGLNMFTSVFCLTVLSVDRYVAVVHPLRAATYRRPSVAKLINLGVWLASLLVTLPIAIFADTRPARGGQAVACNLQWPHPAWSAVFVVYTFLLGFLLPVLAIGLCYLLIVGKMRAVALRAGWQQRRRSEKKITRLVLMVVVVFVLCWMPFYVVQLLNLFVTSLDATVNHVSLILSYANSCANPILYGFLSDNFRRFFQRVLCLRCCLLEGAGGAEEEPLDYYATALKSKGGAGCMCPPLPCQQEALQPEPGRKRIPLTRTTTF

[4] = target: T1, Somatostatin receptor type 5 (Rattus norvegicus, UniProt P30938); test: Tested for inhibition of radioligand binding to cloned somatostatin receptor rSSTR5
T1 sequence (P30938 whole entry): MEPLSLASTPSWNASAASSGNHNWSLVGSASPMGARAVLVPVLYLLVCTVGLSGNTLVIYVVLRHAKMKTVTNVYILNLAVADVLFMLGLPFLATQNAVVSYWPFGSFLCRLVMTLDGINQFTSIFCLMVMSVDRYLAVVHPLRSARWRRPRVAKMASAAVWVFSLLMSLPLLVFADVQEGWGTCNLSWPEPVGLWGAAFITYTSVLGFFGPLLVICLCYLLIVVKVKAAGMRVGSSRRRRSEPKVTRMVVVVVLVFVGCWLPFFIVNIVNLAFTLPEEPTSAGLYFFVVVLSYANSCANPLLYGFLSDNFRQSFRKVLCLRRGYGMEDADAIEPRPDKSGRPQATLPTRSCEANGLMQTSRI

[5] = target: Somatostatin receptor type 5 (Homo sapiens, UniProt P35346); test: Tested for inhibition of radioligand binding to cloned somatostatin receptor hSSTR5
Chain of Somatostatin receptor type 5 (Homo sapiens, UniProt P35346) (P35346 whole entry): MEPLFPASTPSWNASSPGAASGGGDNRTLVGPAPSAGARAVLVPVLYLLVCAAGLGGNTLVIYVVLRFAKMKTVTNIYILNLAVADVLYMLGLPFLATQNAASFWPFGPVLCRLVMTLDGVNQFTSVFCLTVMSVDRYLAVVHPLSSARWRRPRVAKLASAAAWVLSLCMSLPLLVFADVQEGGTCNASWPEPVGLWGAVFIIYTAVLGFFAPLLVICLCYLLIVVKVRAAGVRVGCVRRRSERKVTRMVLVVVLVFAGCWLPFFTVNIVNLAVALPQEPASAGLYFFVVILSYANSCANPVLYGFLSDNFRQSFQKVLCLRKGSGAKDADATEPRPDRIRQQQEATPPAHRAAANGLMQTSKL

[6] = half-life of compound; format: ADME
Procedure, shortened: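 Aliquots taken at 5, 15, 30, 45, 60 and 90 min were quenched in ice-cold 1 M acetic acid and centrifuged. Remaining peptide was measured by microbore RP-HPLC at 216 nm against homogenate calibration. A pseudo-first-order exponential fit gave k, and half-life = 0.693/k.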

Row | Structure (SMILES) | IC50 (Rattus norvegicus) | IC50 [1] | IC50 [2] | IC50 [3] | further results
1 | C[C@@H](O)[C@@H]1NC(=O)[C@H](CCCCN)NC(=O)[C@@H](Cc2c[nH]c3ccccc23)NC(=O)[C@H](Cc2ccccc2)NC(=O)[C@@H](N)CSC[C@@H](C(=O)O)NC1=O [listing 1 of 2 here] | > 1000 nM |  |  |  | 
2 | C[C@@H](O)[C@@H]1NC(=O)[C@H](CCCCN)NC(=O)[C@@H](Cc2c[nH]c3ccccc23)NC(=O)[C@H](Cc2ccccc2)NC(=O)[C@@H](N)CSC[C@@H](C(=O)O)NC1=O [listing 2 of 2 here] |  | > 1000 nM | > 1000 nM | > 1000 nM | 
3 | C[C@@H](O)[C@H]1NC(=O)[C@H](CCCCN)NC(=O)[C@@H](Cc2c[nH]c3ccccc23)NC(=O)[C@H](Cc2ccccc2)NC(=O)[C@@H](N)CSC[C@H](C(=O)O)NC1=O |  |  |  |  | IC50 [4]: 500 nM
4 | C[C@@H](O)[C@@H]1NC(=O)[C@H](CCCCN)NC(=O)[C@@H](Cc2c[nH]c3ccccc23)NC(=O)[C@H](Cc2ccccc2)NC(=O)[C@@H](NC(=O)[C@H](N)Cc2ccccc2)CSSC[C@@H](C(=O)O)NC1=O |  | 13.6 nM |  |  | 
5 | C[C@@H](O)[C@H]1NC(=O)[C@H](CCCCN)NC(=O)[C@@H](Cc2c[nH]c3ccccc23)NC(=O)[C@H](Cc2ccccc2)NC(=O)[C@@H](NC(=O)[C@@H](N)Cc2ccccc2)CSSC[C@H](C(=O)O)NC1=O |  |  | > 1000 nM | > 1000 nM | 
6 | C[C@@H](O)[C@H](NC(=O)[C@@H]1CSC[C@H](NC(=O)[C@H](N)Cc2ccccc2)C(=O)N[C@@H](Cc2ccccc2)C(=O)N[C@H](Cc2c[nH]c3ccccc23)C(=O)N[C@@H](CCCCN)C(=O)N[C@@H]([C@@H](C)O)C(=O)N1)C(N)=O [listing 1 of 2 here] |  |  |  |  | IC50 [5]: 4.92 nM
7 | C[C@@H](O)[C@H](NC(=O)[C@@H]1CSC[C@H](NC(=O)[C@H](N)Cc2ccccc2)C(=O)N[C@@H](Cc2ccccc2)C(=O)N[C@H](Cc2c[nH]c3ccccc23)C(=O)N[C@@H](CCCCN)C(=O)N[C@@H]([C@@H](C)O)C(=O)N1)C(N)=O [listing 2 of 2 here] |  | 16.6 nM | > 1000 nM | > 1000 nM | 
8 | C[C@@H](O)[C@H](NC(=O)[C@@H]1CSC[C@@H](NC(=O)[C@H](N)Cc2ccccc2)C(=O)N[C@H](Cc2ccccc2)C(=O)N[C@@H](Cc2c[nH]c3ccccc23)C(=O)N[C@H](CCCCN)C(=O)N[C@@H]([C@@H](C)O)C(=O)N1)C(N)=O | 70 nM |  |  |  | 
9 | C[C@@H](O)[C@@H]1NC(=O)[C@H](CCCCN)NC(=O)[C@@H](Cc2c[nH]c3ccccc23)NC(=O)[C@H](Cc2ccccc2)NC(=O)[C@@H](NC(=O)[C@H](N)Cc2ccccc2)CSC[C@@H](C(=O)O)NC1=O | > 1000 nM | > 1000 nM | > 1000 nM | > 1000 nM | 
10 | C[C@@H](O)[C@H](CO)NC(=O)[C@@H]1CSSC[C@H](NC(=O)[C@H](N)Cc2ccccc2)C(=O)N[C@@H](Cc2ccccc2)C(=O)N[C@H](Cc2c[nH]c3ccccc23)C(=O)N[C@@H](CCCCN)C(=O)N[C@@H]([C@@H](C)O)C(=O)N1 (H-[dF]CF[dW]KTC-{Threoninol(2S,3R)}; disulfide 2-7) | 0.52 nM | 0.28 nM | 3 nM |  | IC50 [4]: 1.04 nM; half-life [6]: 12.5 h
11 | C[C@H](N)C(=O)NCC(=O)N[C@H]1CSSC[C@@H](C(=O)O)NC(=O)[C@H](CO)NC(=O)[C@H]([C@@H](C)O)NC(=O)[C@H](Cc2ccccc2)NC(=O)[C@H]([C@@H](C)O)NC(=O)[C@H](CCCCN)NC(=O)[C@H](Cc2c[nH]c3ccccc23)NC(=O)[C@H](Cc2ccccc2)NC(=O)[C@H](Cc2ccccc2)NC(=O)[C@H](CC(N)=O)NC(=O)[C@H](CCCCN)NC1=O [SOMATOSTATIN] | 0.52 nM |  |  |  | 
